Assays:
[1] = test system: H460 cells; experiment: Total and mitochondrial ATP content; assay type: cell-based, human
Procedure, shortened: (§1)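 Cells (8000/well) were incubated 18 h at 37℃ (5% CO2). Test compound was added at half‐log doses, final 10 nM–10 µM, to paired plates for 1 h, with or without 100 µM iodoacetate. ATP was read by CellTiter‐Glo luminescence: mitochondrial ATP with iodoacetate, global ATP without. Mean ± SD.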

[2] = test system: patients; settings: no reference given; cited from earlier work
[3] = test system: H460 cells; experiment: Apoptosis assay; assay type: cell-based, human
[4] = test system: ferret; experiment: Ferret model of emesis; assay type: in vivo; settings: increasing doses; for induction of emesis (retches and vomits): 2 h test
[5] = test system: H460 cells; experiment: Mitochondria respiration profiling; assay type: cell-based, human
Procedure, shortened: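 On the XF96, basal OCR was followed by injection of test compound doses (10X), then oligomycin (1 µg/ml), FCCP, and rotenone plus antimycin A (1 µM each). Cycles were 4 min mix, 3 min measure; control injections were medium. OCR expressed as fold of vehicle.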

[6] = test system: H460 cells; experiment: Proliferation assay; assay type: cell-based, human
[7] = test system: LL/2 cells; experiment: Proliferation assay; assay type: cell-based; settings: Mus musculus, LL/2, read-out: apparent IC50 proliferation
[8] = target: OCT1 (Homo sapiens, UniProt O15245); experiment: In vitro transporter inhibition; assay type: in vitro ADME
[9] = target: CCK2R (Homo sapiens, UniProt P32239); experiment: Cerep in vitro safety screen, competition with reference ligand binding; settings: 10 µM
Procedure, shortened: (§2)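 Cerep in vitro safety screen: test compound at 10 µM assessed for competition with reference ligand binding across a panel of 300 receptors.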

[10] = test system: KARPAS 422 cells; experiment: Proliferation assay; assay type: cell-based; settings: Homo sapiens, KARPAS-422, read-out: IC50 proliferation
[11] = target: Complex I purified from bovine heart (Bos taurus, UniProt P03887+P17694+P42026); experiment: MitoTox Complex I OxPhos Activity Assay; assay type: biochemical
Procedure, shortened: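 MitoTox Complex I kit: Complex I purified from bovine heart and immunocaptured on the plate by specific antibodies. Activity followed as the decrease in absorbance at 340 nm from NADH oxidation.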

[12] = target: MLK2 (Homo sapiens, UniProt Q02779); experiment: DiscoverX KiNativ in situ kinase selectivity panel on live Jurkat cells; assay type: cell-based; settings: 10 µM
[13] = test system: U87 cells; experiment: Mitochondrial ATP content; assay type: cell-based; settings: Homo sapiens, U-87 MG, 1 h, read-out: IC50 mitochondrial ATP production
Procedure, shortened: as §1

[14] = test system: mitochondria isolated from liver of OF1; assay type: biochemical; settings: 7.5 µM
Procedure, shortened: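 Polarographic measurement of oxidation and phosphorylation rates in mitochondria isolated from liver of female OF1 mice, over a range of test compound doses.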

[15] = test system: H460‐LKB1 cells; experiment: mTOR/AMPK pathway signaling; assay type: cell-based, human; settings: H460‐LKB1, within minutes after exposure
[16] = test system: H460‐luc2 orthotopic tumors; experiment: Orthotopic H460 lung tumor model; assay type: in vivo, Balb/CJ‐Nude mice; settings: 30 mg/kg p.o. QD from D7
Procedure, shortened: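 Male Balb/c Nude mice, 7 weeks old, were anaesthetised i.p. with Rompun (20 mg/kg) plus Imalgene (100 mg/kg). They were inoculated intrabronchially via an oral catheter with 25 µl of H460‐Luc2 cells at 20 million/ml in PBS. Mice were allocated by bioluminescence at D7 and dosed orally at 30 mg/kg daily for 15 days (3 mg/ml in PEG200/Solutol HS15/water 30%/5%/65%, 10 ml/kg) or vehicle; n = 9/group. Imaging at D7/D14/D21 used 12 min post i.p. D‐luciferin (2 mg). Tumors were measured at termination; t‐test.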

[17] = target: OATP1B3 (Homo sapiens, UniProt Q9NPD5); experiment: In vitro transporter inhibition; assay type: in vitro ADME
[18] = test system: KARPAS 422 cells; experiment: Glucose and lactate levels; assay type: cell-based, human
[19] = test system: H460‐LKB1 cells; experiment: Total and mitochondrial ATP content; assay type: cell-based, human; settings: H460‐LKB1, whatever the dose
Procedure, shortened: as §1

[20] = Tissue distribution after single oral administration; assay type: in vivo, C57BL/6J mice; settings: male, C57BL/6J, mouse, 30 mg/kg
[21] = test system: 198 kinases; experiment: DiscoverX KiNativ in situ kinase selectivity panel on live Jurkat cells; assay type: cell-based; settings: 10 µM
[22] = test system: H460 WT cells; experiment: mTOR/AMPK pathway signaling; assay type: cell-based, human; settings: WT H460, over 60 min
[23] = test system: MDA‐MB231 cells; experiment: Mitochondrial ATP content; assay type: cell-based; settings: Homo sapiens, MDA-MB-231, 1 h, read-out: IC50 mitochondrial ATP production
Procedure, shortened: as §1

[24] = target: MRP2 (Homo sapiens, UniProt Q92887); experiment: In vitro transporter inhibition; assay type: in vitro ADME
[25] = test system: glycolytic‐Eµ‐Myc lymphoma; experiment: B‐cell lymphoma in vivo study, glycolytic‐Eµ‐Myc; design: species or system C57BL/6 mice; settings: 30 mg/kg p.o. QD, glycolytic‐Eµ‐Myc‐bearing mice
Procedure, shortened: (§3)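 Syngeneic female C57BL/6J Ola Hsd mice, 6 weeks old, received 1 × 10^5 viable Eμ‐Myc cells in PBS by tail vein. Oral dosing began 6 days later, when inguinal nodes became palpable: 30 mg/kg daily at 10 ml/kg in PEG200/Solutol HS15/water (30%/5%/65%), or vehicle alone; n = 10/group. Weight and node palpation every 2–3 days. Mice sacrificed at illness signs; node tumors and spleens weighed. Kaplan–Meier survival, log‐rank test.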

[26] = test system: mouse acute myeloid leukemia; settings: ref Luna Yolba, in revision; cited from earlier work
[27] = target: OATP1B1 (Homo sapiens, UniProt Q9Y6L6); experiment: In vitro transporter inhibition; assay type: in vitro ADME
[28] = test system: H460‐LKB1 cells; experiment: Apoptosis assay; assay type: cell-based, human; settings: H460‐LKB1, even at 10 µM
[29] = test system: LL/2 cells; experiment: Apoptosis assay; assay type: cell-based, mouse; settings: LL/2, even at 10 µM
[30] = test system: Hep3B cells; experiment: Mitochondrial ATP content; assay type: cell-based; settings: Homo sapiens, 1 h, read-out: IC50 mitochondrial ATP production
Procedure, shortened: as §1

[31] = target: OAT1 (Homo sapiens, UniProt Q4U2R8); experiment: In vitro transporter inhibition; assay type: in vitro ADME
[32] = Plasma pharmacokinetics after intravenous and oral administration; assay type: in vivo, C57BL/6J mice
Procedure, shortened: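 Plasma pharmacokinetics in C57BL/6J mice: intravenous test compound at 3 mg/kg, and escalating oral doses of 10, 30 and 75 mg/kg.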

[33] = target: P‐gp (Homo sapiens, UniProt P08183); experiment: In vitro transporter inhibition; assay type: in vitro ADME; settings: expressed in MDCKII
[34] = target: A2AR (Homo sapiens, UniProt P29274); experiment: Cerep in vitro safety screen, competition with reference ligand binding; settings: 10 µM
Procedure, shortened: as §2

[35] = target: CCK1R (Homo sapiens, UniProt P32238); experiment: as above; settings: 10 µM
Procedure, shortened: as §2

[36] = test system: OxPhos‐Eµ‐Myc lymphoma; experiment: B‐cell lymphoma in vivo study, OxPhos‐Eµ‐Myc; design: species or system C57BL/6 mice; settings: 30 mg/kg p.o. QD, OxPhos‐Eµ‐Myc‐bearing mice
Procedure, shortened: as §3

[37] = test system: OxPhos‐Eµ‐Myc and glycolytic‐Eµ‐Myc lymphoma cells; experiment: In vitro cell death assay; assay type: cell-based, mouse; settings: 10 µM, 24 h, DAPI positive cells
Procedure, shortened: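 Primary Eμ‐Myc cells were maintained in DMEM with 10% FBS, 2‐mercaptoethanol (50 µM), L‐asparagine (0.37 mM) and HEPES (10 mM, pH 7.4). Cells (2 × 10^5/well) were exposed to test compound or DMSO for 24 h, stained with DAPI (0.5 µg/ml) and analysed by flow cytometry. Cell death = % DAPI‐positive in treated cells ÷ % DAPI‐positive in control. Mean of 4 independent experiments, 5 clones per group.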

[38] = target: BCRP (Homo sapiens, UniProt Q9UNQ0); experiment: In vitro transporter inhibition; assay type: in vitro ADME
[39] = test system: patients; settings: 18 patients with advanced solid tumors; cited from earlier work

OATP1B1, sequence (Q9Y6L6 whole entry): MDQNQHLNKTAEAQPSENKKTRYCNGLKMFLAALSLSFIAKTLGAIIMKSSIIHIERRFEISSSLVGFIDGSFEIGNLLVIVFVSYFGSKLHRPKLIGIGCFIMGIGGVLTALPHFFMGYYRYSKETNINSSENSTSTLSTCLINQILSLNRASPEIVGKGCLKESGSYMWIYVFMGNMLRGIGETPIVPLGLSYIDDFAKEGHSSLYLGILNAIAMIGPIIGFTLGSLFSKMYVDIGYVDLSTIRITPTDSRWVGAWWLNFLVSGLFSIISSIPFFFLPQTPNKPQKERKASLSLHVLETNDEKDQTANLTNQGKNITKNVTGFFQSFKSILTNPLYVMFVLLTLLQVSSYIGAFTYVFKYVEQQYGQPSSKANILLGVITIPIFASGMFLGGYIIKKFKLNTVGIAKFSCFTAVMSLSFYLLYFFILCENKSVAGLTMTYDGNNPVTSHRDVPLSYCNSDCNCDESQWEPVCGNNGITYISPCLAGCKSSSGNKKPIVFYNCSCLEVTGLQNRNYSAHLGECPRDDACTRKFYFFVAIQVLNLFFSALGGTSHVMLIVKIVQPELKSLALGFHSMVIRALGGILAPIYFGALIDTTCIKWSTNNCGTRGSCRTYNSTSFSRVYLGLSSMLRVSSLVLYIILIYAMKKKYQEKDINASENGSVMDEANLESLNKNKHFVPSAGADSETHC
CCK1R, sequence (P32238 whole entry, species assumed): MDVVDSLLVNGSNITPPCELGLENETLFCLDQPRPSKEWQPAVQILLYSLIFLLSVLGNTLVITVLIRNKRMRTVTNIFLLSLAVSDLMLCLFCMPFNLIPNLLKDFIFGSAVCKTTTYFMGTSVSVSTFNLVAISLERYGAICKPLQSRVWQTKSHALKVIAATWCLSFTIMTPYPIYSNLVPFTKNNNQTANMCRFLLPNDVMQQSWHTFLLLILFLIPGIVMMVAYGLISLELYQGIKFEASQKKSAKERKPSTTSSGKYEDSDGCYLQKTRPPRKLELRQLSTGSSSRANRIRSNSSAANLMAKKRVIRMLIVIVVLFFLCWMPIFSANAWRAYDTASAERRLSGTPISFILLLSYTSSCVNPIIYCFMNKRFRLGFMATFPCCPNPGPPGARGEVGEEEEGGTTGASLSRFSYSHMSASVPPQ
A2AR, sequence (P29274 whole entry): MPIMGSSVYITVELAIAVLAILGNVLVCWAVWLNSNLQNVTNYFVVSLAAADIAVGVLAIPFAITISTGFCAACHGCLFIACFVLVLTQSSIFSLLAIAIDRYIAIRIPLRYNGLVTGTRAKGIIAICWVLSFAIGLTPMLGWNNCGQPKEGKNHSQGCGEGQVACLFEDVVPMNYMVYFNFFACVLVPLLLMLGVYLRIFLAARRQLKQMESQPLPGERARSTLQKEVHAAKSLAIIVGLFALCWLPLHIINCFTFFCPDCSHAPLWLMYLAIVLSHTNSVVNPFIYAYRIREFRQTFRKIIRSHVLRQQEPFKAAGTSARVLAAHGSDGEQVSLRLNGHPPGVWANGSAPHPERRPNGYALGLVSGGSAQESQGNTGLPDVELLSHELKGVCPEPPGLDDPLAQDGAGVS
BCRP, sequence (Q9UNQ0 whole entry, species assumed): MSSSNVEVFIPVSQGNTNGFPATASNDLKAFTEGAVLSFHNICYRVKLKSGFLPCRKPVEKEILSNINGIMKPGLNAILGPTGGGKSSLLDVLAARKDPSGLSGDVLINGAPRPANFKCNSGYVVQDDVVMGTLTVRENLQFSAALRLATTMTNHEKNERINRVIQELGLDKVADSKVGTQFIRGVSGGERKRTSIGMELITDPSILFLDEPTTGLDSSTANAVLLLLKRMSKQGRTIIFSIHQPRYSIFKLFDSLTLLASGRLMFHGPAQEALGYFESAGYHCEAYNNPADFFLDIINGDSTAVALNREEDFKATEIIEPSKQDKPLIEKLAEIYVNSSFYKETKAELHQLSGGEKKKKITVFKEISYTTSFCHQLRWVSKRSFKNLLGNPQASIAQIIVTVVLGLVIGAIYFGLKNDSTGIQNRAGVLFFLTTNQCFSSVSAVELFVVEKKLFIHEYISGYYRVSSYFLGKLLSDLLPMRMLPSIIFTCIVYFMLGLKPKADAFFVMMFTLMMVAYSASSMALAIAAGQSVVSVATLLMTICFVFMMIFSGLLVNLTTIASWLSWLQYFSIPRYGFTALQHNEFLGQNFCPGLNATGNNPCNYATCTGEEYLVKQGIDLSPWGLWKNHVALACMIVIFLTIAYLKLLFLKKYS
OCT1, sequence (O15245 whole entry): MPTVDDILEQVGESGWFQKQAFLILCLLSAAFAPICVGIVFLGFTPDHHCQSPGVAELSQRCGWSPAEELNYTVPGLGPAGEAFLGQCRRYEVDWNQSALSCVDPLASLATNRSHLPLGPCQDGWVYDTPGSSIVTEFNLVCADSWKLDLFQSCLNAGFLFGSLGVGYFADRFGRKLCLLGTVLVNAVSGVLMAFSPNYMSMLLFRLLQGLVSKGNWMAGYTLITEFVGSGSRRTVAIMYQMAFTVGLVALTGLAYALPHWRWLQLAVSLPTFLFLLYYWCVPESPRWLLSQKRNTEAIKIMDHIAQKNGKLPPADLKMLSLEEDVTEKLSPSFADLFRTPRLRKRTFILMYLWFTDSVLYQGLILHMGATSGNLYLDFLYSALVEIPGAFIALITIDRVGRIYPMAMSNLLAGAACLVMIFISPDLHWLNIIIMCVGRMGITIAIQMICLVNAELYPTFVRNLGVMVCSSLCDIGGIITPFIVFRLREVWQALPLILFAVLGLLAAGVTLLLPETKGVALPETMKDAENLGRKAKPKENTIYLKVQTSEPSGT
Complex I purified from bovine heart, sequence (P17694 34-463): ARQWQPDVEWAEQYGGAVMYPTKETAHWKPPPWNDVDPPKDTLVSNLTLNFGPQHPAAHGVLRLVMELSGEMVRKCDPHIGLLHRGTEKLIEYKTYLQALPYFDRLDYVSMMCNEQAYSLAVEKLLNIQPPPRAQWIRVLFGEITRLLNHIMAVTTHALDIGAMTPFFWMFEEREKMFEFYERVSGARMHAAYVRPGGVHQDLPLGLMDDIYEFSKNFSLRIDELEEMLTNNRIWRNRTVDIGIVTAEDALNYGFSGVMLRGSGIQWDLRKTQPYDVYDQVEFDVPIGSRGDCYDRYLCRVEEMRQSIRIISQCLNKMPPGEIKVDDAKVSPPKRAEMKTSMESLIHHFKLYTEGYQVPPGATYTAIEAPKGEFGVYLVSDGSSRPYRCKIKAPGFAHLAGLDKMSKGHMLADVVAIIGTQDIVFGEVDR
Complex I purified from bovine heart, sequence (P42026 38-216): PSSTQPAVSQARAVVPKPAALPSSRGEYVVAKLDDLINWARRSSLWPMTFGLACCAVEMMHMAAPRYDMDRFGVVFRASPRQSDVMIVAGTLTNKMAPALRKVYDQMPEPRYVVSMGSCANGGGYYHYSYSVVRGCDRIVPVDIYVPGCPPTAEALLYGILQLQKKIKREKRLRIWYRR
Complex I purified from bovine heart, sequence (P03887 whole entry): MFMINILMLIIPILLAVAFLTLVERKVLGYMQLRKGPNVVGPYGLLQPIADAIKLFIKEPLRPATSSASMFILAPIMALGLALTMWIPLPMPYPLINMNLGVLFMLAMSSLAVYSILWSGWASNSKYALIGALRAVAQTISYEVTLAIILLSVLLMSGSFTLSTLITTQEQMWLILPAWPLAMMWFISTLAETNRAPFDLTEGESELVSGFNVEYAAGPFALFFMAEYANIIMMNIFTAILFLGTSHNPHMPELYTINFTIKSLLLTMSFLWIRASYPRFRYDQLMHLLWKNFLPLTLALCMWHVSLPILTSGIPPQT
CCK2R, sequence (P32239 whole entry, species assumed): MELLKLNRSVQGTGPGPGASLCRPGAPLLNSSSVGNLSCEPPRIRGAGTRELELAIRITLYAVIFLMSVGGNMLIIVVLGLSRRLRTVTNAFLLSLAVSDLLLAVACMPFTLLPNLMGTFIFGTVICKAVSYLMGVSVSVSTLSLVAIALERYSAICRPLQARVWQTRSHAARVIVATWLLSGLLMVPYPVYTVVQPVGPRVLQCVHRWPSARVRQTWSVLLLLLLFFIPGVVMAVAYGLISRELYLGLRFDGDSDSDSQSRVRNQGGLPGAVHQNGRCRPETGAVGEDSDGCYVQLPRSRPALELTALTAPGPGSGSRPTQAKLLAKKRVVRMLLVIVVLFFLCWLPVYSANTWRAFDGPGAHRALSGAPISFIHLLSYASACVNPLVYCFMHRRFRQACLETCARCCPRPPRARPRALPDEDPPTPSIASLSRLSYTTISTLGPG
OATP1B3, sequence (Q9NPD5 whole entry): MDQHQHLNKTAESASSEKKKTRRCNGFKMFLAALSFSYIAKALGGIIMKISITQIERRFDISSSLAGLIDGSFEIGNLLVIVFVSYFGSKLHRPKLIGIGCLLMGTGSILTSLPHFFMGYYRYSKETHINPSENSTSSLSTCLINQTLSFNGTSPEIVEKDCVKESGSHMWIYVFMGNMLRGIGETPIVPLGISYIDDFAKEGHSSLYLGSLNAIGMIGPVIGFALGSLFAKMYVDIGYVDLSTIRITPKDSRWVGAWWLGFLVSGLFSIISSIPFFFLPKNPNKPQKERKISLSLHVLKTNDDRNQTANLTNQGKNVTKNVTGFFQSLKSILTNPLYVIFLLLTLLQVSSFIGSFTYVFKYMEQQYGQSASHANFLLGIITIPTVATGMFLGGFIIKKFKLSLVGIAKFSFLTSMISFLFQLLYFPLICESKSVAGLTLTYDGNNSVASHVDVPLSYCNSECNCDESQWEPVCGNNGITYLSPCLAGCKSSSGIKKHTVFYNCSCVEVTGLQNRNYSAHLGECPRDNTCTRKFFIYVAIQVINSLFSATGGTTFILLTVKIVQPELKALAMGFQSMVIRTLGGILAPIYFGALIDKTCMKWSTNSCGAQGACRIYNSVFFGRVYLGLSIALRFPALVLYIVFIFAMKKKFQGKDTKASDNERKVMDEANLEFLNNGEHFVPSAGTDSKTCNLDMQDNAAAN

SMILES: Cc1cc(-c2nc(-c3ccc(OC(F)(F)F)cc3)no2)nn1Cc1ccnc(N2CCN(C3CC3)CC2)c1 [BAY87‐2243, reference compound]
- dose at which mitochondrial ATP production is significantly inhibited [1]: less than or equal to 1 nM
- emesis in patients, clinical phase 1 [2]: induction of emesis in patients
- dose at which apoptosis is significantly affected (printed: inhibited) ([3]; H460): less than or equal to 1 nM
- what limited dose escalation [4]: limited by toxicity
- induction of emesis (retches and vomits) [4]: induced retches and vomits from half of the first patient Cmax
- dose at which an effect on OCR is detected [5]: above 100 nM
- dose at which proliferation is significantly inhibited ([6]; H460): less than or equal to 1 nM

SMILES: COc1ccc(C(O)COc2ccc(-c3csc(-c4ccc(OCC(O)c5ccc(OC)c(OC)c5)cc4)n3)cc2)cc1OC (stereo not shown) [EVT‐701, 1‐(3,4‐dimethoxyphenyl)‐2‐[4‐[2‐[4‐[2‐(3,4‐dimethoxyphenyl)‐2‐hydroxy‐ethoxy]phenyl]‐thiazol‐4‐yl]‐phenoxy]ethanol]
- IC50 [7]: 0.295 ± 0.052 µM
- IC50 [8]: > 30 µM
- increase of ligand binding to CCK2R [9]: more than 50%
- IC50 [10]: 0.188 ± 0.05 µM
- IC50 [11]: 0.3 µM
- increase of MLK2 activity [12]: more than 30%
- IC50 [13]: 0.074 ± 0.038 µM
- inhibition of NADH oxidation and phosphorylation of ADP into ATP [14]: 80%
- phosphorylation of 4E‐BP1 (Serine 65), Raptor and ACC downstream of AMPK [15]: increased phosphorylation state
- decrease of tumor volume at D21 [16]: 60%
- IC50 [17]: 2.4 ± 0.2 µM
- glucose consumption and lactate release [18]: increased glucose consumption and lactate release
- total ATP [19]: remains unchanged
- Kp ([20]; brain): 0.25
- Kp ([20]; heart): 4.2
- Kp ([20]; kidney): 4.5
- Kp ([20]; liver): 5.9
- Kp ([20]; lung): 2.3
- Kp ([20]; pancreas): 4.5
- inhibition of kinase activity, any of the 198 kinases of the panel [21]: ≤ 30%
- 4E‐BP1, Raptor and ACC phosphorylation [22]: unaffected
- IC50 [23]: 0.052 ± 0.018 µM
- IC50 [24]: > 30 µM
- overall survival [25]: no effect
- weight of lymphomas vs Vehicle [25]: similar
- progression‐free survival ([25]; data not shown): no effect
- rescue of inhibitory effect on respiration [26]: rescued by succinate
- IC50 [27]: 1.1 ± 0.1 µM
- IC50 ([3]; Homo sapiens, NCI-H460, read-out: IC50 apoptosis induction): 0.096 ± 0.028 µM
- what limited dose escalation [4]: by solubility
- induction of emesis (retches and vomits) [4]: didn't
- induction of apoptosis [28]: no induction of apoptosis
- cell death induction [29]: no significant cell death
- IC50 [30]: 0.081 ± 0.012 µM
- IC50 [31]: > 30 µM
- F (bioavailability) ([32]; AUC of 10 mg/kg oral dose vs AUC of intravenous dose, 10 mg/kg): 64%
- half-life ([32]; C57BL/6J, mouse, plasma, po, 10 mg/kg): 4.1 h
- dose‐proportionality ([32]; oral 10, 30 and 75 mg/kg): conserved from 10 to 75 mg/kg
- P‐gp transport [33]: not affected
- decrease of ligand binding to A2AR [34]: more than 50%
- increase of ligand binding to CCK1R [35]: more than 50%
- lymphomas harvested vs Vehicle [36]: significantly smaller
- overall survival [36]: significant increase
- progression‐free survival ([36]; not shown): significant increase
- sensitivity to cell death induction, OxPhos‐Eµ‐Myc vs glycolytic‐Eµ‐Myc cells [37]: more sensitive
- IC50 ([6]; Homo sapiens, NCI-H460, read-out: apparent IC50 proliferation): 0.068 ± 0.027 µM
- IC50 [38]: 4.1 ± 2.7 µM

SMILES: Cc1nc(-c2nc(-c3ccc(OC(F)(F)F)cc3)no2)nn1Cc1cccc(N2CCC(S(C)(=O)=O)CC2)c1 [IACS‐010759]
- tolerability in phase 1 [39]: well‐tolerated

Reference: publication PMC8415080 (Pharmacology Research & Perspectives, 2021)
